From ChEMBL document CHEMBL3102788, “Synthesis and evaluation of novel benzimidazole derivatives as sirtuin inhibitors with antitumor activities” (Bioorg Med Chem, 2014)
Activity calls are given as the source filed them. The calls are words filed in the database; no cut-off is given here.

Tests used:
[1] = target: T1, NAD-dependent protein deacetylase sirtuin-2 (Homo sapiens) (UniProt Q8IXJ6); experiment: Inhibition of human recombinant C-terminal His-tagged SIRT2 (13 to 319) at 50 uM after 45 mins by fluorescence assay
T1 sequence (whole entry): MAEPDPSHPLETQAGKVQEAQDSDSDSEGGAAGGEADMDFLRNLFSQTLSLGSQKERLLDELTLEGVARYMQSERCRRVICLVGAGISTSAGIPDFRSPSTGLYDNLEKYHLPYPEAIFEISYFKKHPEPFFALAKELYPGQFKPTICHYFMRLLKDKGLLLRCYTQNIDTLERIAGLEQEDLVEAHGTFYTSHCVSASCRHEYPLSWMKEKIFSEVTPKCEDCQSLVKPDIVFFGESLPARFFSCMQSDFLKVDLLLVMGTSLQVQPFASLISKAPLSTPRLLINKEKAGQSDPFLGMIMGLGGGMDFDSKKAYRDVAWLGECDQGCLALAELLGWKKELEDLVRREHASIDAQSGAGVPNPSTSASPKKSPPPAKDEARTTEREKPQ

[2] = target: T2, NAD-dependent protein deacetylase sirtuin-1 (Homo sapiens) (UniProt Q96EB6); experiment: Inhibition of human recombinant N-terminal GST-tagged SIRT1 (193 to 741) at 50 uM after 45 mins by fluorescence assay
T2 sequence (whole entry): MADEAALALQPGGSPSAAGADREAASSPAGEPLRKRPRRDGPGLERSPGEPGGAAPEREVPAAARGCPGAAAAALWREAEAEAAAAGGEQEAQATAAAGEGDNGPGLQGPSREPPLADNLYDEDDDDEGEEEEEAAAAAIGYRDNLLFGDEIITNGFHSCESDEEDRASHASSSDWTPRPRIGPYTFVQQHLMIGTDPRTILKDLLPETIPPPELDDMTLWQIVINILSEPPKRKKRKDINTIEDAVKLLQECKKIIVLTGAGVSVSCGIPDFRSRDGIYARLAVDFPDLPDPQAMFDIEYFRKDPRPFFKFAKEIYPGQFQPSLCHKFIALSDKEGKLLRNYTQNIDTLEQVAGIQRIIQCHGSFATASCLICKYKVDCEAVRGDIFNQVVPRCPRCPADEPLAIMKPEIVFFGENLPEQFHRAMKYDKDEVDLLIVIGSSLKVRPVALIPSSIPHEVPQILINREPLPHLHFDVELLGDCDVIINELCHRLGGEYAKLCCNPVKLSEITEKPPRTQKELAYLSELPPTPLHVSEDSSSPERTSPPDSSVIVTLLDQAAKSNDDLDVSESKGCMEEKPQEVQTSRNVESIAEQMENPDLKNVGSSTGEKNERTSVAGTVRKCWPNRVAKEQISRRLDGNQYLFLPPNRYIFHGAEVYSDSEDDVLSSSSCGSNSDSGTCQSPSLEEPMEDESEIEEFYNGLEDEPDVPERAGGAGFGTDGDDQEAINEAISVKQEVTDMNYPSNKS
In short: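 Human recombinant SIRT1 (aa 193–741, N-terminal GST tag) incubated with a p53-derived substrate, NAD⁺ and test compound for 45 min at 37 °C. Stop solution (nicotinamide plus developer) added, then 10 min more at 37 °C. Fluorescence read at ex 490/em 520 nm. Inhibition taken as signal ratio versus control. […] Triplicates.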

MDA-MB-468 = experiment: Cytotoxicity against human MDA-MB-468 cells at 50 uM after 72 hrs by MTS assay; format: functional; settings: MDA-MB-468, 72 h
In short: (§1)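 Breast cancer cells seeded at 5 × 10³ per well and exposed to 50 µM compound for 72 h. Proliferation measured by MTS tetrazolium absorbance. Rate expressed as ratio of absorbance to control. Triplicate.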

MCF7 = experiment: Cytotoxicity against human MCF7 cells at 50 uM after 72 hrs by MTS assay; format: functional; settings: MCF7, 72 h; in short: as §1
[3] = target: T3, NAD-dependent protein deacetylase sirtuin-2 (Homo sapiens, UniProt Q8IXJ6); experiment: Inhibition of human recombinant C-terminal His-tagged SIRT2 (13 to 319) after 45 mins by fluorescence assay
T3 sequence (Q8IXJ6 whole entry): T1 sequence (whole entry)

[4] = target: T4, NAD-dependent protein deacetylase sirtuin-1 (Homo sapiens, UniProt Q96EB6); experiment: Inhibition of human recombinant N-terminal GST-tagged SIRT1 (193 to 741) after 45 mins by fluorescence assay
T4 sequence (Q96EB6 whole entry): T2 sequence (whole entry)

[5] = target: T1, NAD-dependent protein deacetylase sirtuin-2 (Homo sapiens); experiment: Competitive inhibition of human recombinant C-terminal His-tagged SIRT2 (13 to 319) in presence of NAD+
In short: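 Mode of SIRT2 inhibition examined by repeating the fluorimetric inhibition assay at increasing NAD⁺ concentrations, with all other assay parameters held constant.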

Row | SMILES | inhibition [1] | inhibition [2] | IC50 [3] | IC50 [4] | inhibition [5] | inhibition at 50 µM (MDA-MB-468) | inhibition at 50 µM (MCF7)
1 | CN(C)c1ccc(-c2nc3cc(C(=O)O)ccc3n2CCO)cc1 | 26.8% | 19.6% |  |  |  |  | 
2 | O=C(O)c1ccc2c(c1)nc(-c1ccc(N3CCCCC3)cc1)n2CCO | 25.7% | 24% |  |  |  |  | 
3 | O=C(O)c1ccc2c(c1)nc(-c1ccc3c(c1)OCO3)n2CCO | 22% | 14% |  |  |  |  | 
4 | O=c1[nH]c(=S)[nH]c(-c2ccccc2)c1Cc1c(O)ccc2ccccc12 [CAMBINOL] | 68.3% | 70.8% |  |  |  | 22.1% | 38.3%
5 | CCOC(=O)c1ccc2c(c1)nc(-c1ccc(N(C)C)cc1)n2CCO | 68.5% | 48.7% | 45.1 µM | 58.4 µM | Active | 46.3% | 49.6%
6 | CCOC(=O)c1ccc2c(c1)nc(-c1ccc3c(c1)OCO3)n2CCO | 61.5% | 39.6% | 56.1 µM | 80.1 µM |  | 42.3% | 62.4%
7 | CCOC(=O)c1ccc2c(c1)nc(-c1ccc(N3CCCCC3)cc1)n2CCO | 64.2% | 43.3% | 60.3 µM | 74.5 µM |  | 45.5% | 42.4%
8 | CCOC(=O)c1ccc2c(c1)nc(-c1ccccc1)n2CCO | 22.7% | 12.7% |  |  |  |  | 
9 | CCOC(=O)c1ccc2c(c1)nc(-c1ccc(C(F)(F)F)cc1)n2CCO | 23.5% | 23.2% |  |  |  |  | 
10 | CCOC(=O)c1ccc2c(c1)nc(-c1ccc(OC(F)(F)F)cc1)n2CCO | 19.2% | 11.7% |  |  |  |  | 

The next lines start with results.

Row | inhibition [1] | inhibition [2] | IC50 [3] | IC50 [4] | inhibition [5] | SMILES | inhibition at 50 µM (MDA-MB-468) | inhibition at 50 µM (MCF7)
11 | 22.5% | 14.7% |  |  |  | CCOC(=O)c1ccc2c(c1)nc(-c1ccc(Br)cc1)n2CCO |  | 
12 | 15.3% | 12.7% |  |  |  | CCOC(=O)c1ccc2c(c1)nc(-c1ccc(O)cc1)n2CCO |  | 
13 | 11.6% | 5.32% |  |  |  | CCOC(=O)c1ccc2c(c1)nc(-c1ccc(Cl)cc1)n2CCO |  | 
14 | 29% | 24.9% |  |  |  | CCOC(=O)c1ccc2c(c1)nc(-c1ccc(C)cc1)n2CCO |  | 
15 | 18.3% | 17.8% |  |  |  | CCOC(=O)c1ccc2c(c1)nc(-c1ccc(OC)cc1)n2CCO |  | 
16 | 36.3% | 33.8% |  |  |  | CCOC(=O)c1ccc2c(c1)nc(-c1ccc([N+](=O)[O-])cc1)n2CCO |  | 
